The source of these data is ChEMBL document CHEMBL1143064, “Novel 9a-carbamoyl- and 9a-thiocarbamoyl-3-decladinosyl-6-hydroxy and 6-methoxy derivatives of 15-membered macrolides” (Bioorg Med Chem, 2007).

Where only a bound is given, the exact number is not on record here.

Data set [1] concerns Staphylococcus aureus. Kind of data set: Antibacterial activity against Staphylococcus aureus-M after 24 hrs by microdilution method. Type of data set: functional. The method, boiled down: (§1)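 Broth microdilution in Mueller–Hinton medium run on an automated liquid handler. Compounds dissolved in DMF (5 mg/ml stock) and tested in medium from 64 to 0.125 µg/ml. Plates incubated 24 h at 37 °C, then growth read as absorbance at 600 nm. MIC taken as the concentration giving 90% growth inhibition.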
(Broth dilution looks for growth in wells or tubes with falling amounts of substance.)

Data set [2] concerns Staphylococcus aureus. Kind of data set: Antibacterial activity against Staphylococcus aureus-cMLS after 24 hrs by microdilution method. It counts as functional. A digest of the protocol:
as §1

Data set [3] relates to Streptococcus pneumoniae. Put plainly: Antibacterial activity against Streptococcus pneumoniae after 24 hrs by microdilution method. Type of data set: functional. A digest of the protocol:
as §1

Data set [4] deals with Streptococcus pneumoniae. Put plainly: Antibacterial activity against Streptococcus pneumoniae-M after 24 hrs by microdilution method. It counts as functional. A digest of the protocol:
as §1

The test system of data set [5] is Streptococcus pyogenes. Kind of data set: Antibacterial activity against Streptococcus pyogenes after 24 hrs by microdilution method. It counts as functional. A digest of the protocol:
as §1

The subject of data set [6] is Streptococcus pyogenes. Kind of data set: Antibacterial activity against Streptococcus pyogenes-M after 24 hrs by microdilution method. Type of data set: functional. The method, boiled down:
as §1

The next data set deals with Haemophilus influenzae. Put plainly: Antibacterial activity against Haemophilus influenzae after 24 hrs by microdilution method. Type of data set: functional. The method, boiled down: as §1
The next data set deals with Saccharomyces cerevisiae. Kind of data set: Toxicity against Saccharomyces cerevisiae. Type of data set: organism-based. The settings on record: in vivo. A digest of the protocol: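 Yeast used as a surrogate for eukaryotic cell toxicity. Microdilution in Mueller–Hinton medium with compound from a DMF stock (5 mg/ml), final range 64 to 0.125 µg/ml. Incubated 24 h at 37 °C, with optical density read at 600 nm. MIC defined as the concentration inhibiting growth by 90%.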

As for `CC[C@H]1OC(=O)[C@H](C)[C@@H](O)[C@H](C)[C@@H](O[C@@H]2O[C@H](C)C[C@H](N(C)C)[C@H]2O)[C@](C)(O)C[C@@H](C)CN(C(=O)NC(C)(C)C)[C@H](C)[C@@H](O)[C@]1(C)O`, the MIC against Staphylococcus aureus [1], against Staphylococcus aureus [2], in the data set with Streptococcus pneumoniae [3], in the data set with Streptococcus pneumoniae [4], in the data set on Streptococcus pyogenes [5] and in the data set on Streptococcus pyogenes [6] was > 64 µg/mL in each case. Besides, in the data set with Haemophilus influenzae, the MIC is > 64 µg/mL. Besides, the Activity result in the data set with Saccharomyces cerevisiae was “Non-toxic”.
For the compound `CC[C@H]1OC(=O)[C@H](C)[C@@H](O)[C@H](C)[C@@H](O[C@@H]2O[C@H](C)C[C@H](N(C)C)[C@H]2O)[C@](C)(O)C[C@@H](C)CN(C(=O)Nc2cccc(C(F)(F)F)c2)[C@H](C)[C@@H](O)[C@]1(C)O`, the MIC in the data set with Staphylococcus aureus [1], in the data set with Staphylococcus aureus [2], in the data set on Streptococcus pneumoniae [3], against Streptococcus pneumoniae [4], in the data set with Streptococcus pyogenes [5] and in the data set on Streptococcus pyogenes [6] was > 64 µg/mL each time. The MIC with Haemophilus influenzae was > 64 µg/mL. For the same compound, in the data set on Saccharomyces cerevisiae, the Activity result is “Non-toxic”.
Turning to `CC[C@H]1OC(=O)[C@H](C)[C@@H](O)[C@H](C)[C@@H](O[C@@H]2O[C@H](C)C[C@H](N(C)C)[C@H]2O)[C@](C)(O)C[C@@H](C)CN(C(=S)Nc2cccc(C(F)(F)F)c2)[C@H](C)[C@@H](O)[C@]1(C)O`, the MIC with Staphylococcus aureus [1], with Staphylococcus aureus [2], in the data set on Streptococcus pneumoniae [3], in the data set on Streptococcus pneumoniae [4], in the data set on Streptococcus pyogenes [5] and in the data set on Streptococcus pyogenes [6] was > 64 µg/mL each time. In the data set with Haemophilus influenzae, the MIC is > 64 µg/mL. For the same compound, the Activity result in the data set with Saccharomyces cerevisiae is recorded as “Non-toxic”.
For `CC[C@H]1OC(=O)[C@H](C)[C@@H](O)[C@H](C)[C@@H](O[C@@H]2O[C@H](C)C[C@H](N(C)C)[C@H]2O)[C@](C)(O)C[C@@H](C)CN(C(=O)NCc2ccccc2)[C@H](C)[C@@H](O)[C@]1(C)O`, the MIC against Staphylococcus aureus [1], against Staphylococcus aureus [2], in the data set with Streptococcus pneumoniae [3], against Streptococcus pneumoniae [4], against Streptococcus pyogenes [5] and in the data set with Streptococcus pyogenes [6] was > 64 µg/mL each time. Besides, the MIC against Haemophilus influenzae was > 64 µg/mL. Moreover, the Activity entry in the data set with Saccharomyces cerevisiae is recorded as “Non-toxic”.
Consider `CCNC(=O)N1C[C@H](C)C[C@@](C)(O)[C@H](O[C@@H]2O[C@H](C)C[C@H](N(C)C)[C@H]2O)[C@@H](C)[C@H](O)[C@@H](C)C(=O)O[C@H](CC)[C@@](C)(O)[C@H](O)[C@H]1C`, for which the MIC in the data set with Staphylococcus aureus [1], with Staphylococcus aureus [2], in the data set on Streptococcus pneumoniae [3], against Streptococcus pneumoniae [4], against Streptococcus pyogenes [5] and in the data set with Streptococcus pyogenes [6] was > 64 µg/mL in each case. In addition, the MIC with Haemophilus influenzae is > 64 µg/mL. Besides, the Activity entry in the data set with Saccharomyces cerevisiae is reported as “Non-toxic”.
With `CC[C@H]1OC(=O)[C@H](C)[C@@H](O)[C@H](C)[C@@H](O[C@@H]2O[C@H](C)C[C@H](N(C)C)[C@H]2O)[C@](C)(O)C[C@@H](C)CN(C(=O)Nc2ccccc2C(F)(F)F)[C@H](C)[C@@H](O)[C@]1(C)O`, the MIC against Staphylococcus aureus [1], with Staphylococcus aureus [2], in the data set with Streptococcus pneumoniae [3], in the data set with Streptococcus pneumoniae [4], in the data set with Streptococcus pyogenes [5] and with Streptococcus pyogenes [6] was > 64 µg/mL throughout. Besides, the MIC with Haemophilus influenzae is > 64 µg/mL. In the data set on Saccharomyces cerevisiae, the Activity result is given as “Non-toxic”.
